# Rows were chosen to be rich in hits. Some 2.1% of all compounds tested hit in one or more screens of this group.
# PAX8 reporter: inhibitors of PAX8-driven TPO luciferase reporter, primary screen, RMG-I cells, single concentration; SteadyGlo, 24 h; inhibition, % at 12.6 µM; 1.2% of 360,000 active; AID 652154, 2013;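 active = mean replicate inhibition at least 60% with every replicate also reaching 60%; inconclusive = only one of the two criteria is met; inactive = mean below 60% and not all replicates reaching 60%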;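 also: luciferase light reporting Pax8 driven TPO promoter activity; plate controls were median of neutral control wells for no effect and mitoxantrone controls for full effect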
# aSyn UTR inh: MLPCN primary screen, SNCA 5' untranslated region | inhibition, % (tested at 7.5 µM) | 0.82% of 300,000 active | AID 1813, 2009 | alpha-synuclein 5'UTR reporter, inhibitor activity; in the data active = inhibition above about 60%; inconclusive = no clear call, values can overlap the other calls;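 also: H4 neuroglioblastoma cells stably carrying SNCA 5'UTR luciferase fusion; 0% = DMSO wells and 100% = positive control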
# EWS-Fli inh: EWS/Fli-driven NR0B1 reporter inhibitors, primary screen, A673 cells, NR0B1 luciferase, luminescence, MLPCN library; viability-normalised; inhibition, % at 12.6 µM; AID 651661, 2012; 0.67% of 350,000 active;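 active = mean inhibition of at least 50% after viability correction, with every replicate also passing that limit; inconclusive = mean reaches 50% but only one of two replicates passes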;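 also: firefly luciferase signal divided by Alamar Blue viability fluorescence both relative to DMSO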
# EBV LMP1 NFkB: EBV LMP1-driven NF-kappaB luciferase reporter inhibitors, primary screen, cell-based, luminescence, single point | LMP1-induced NF-kappaB luciferase reporter cells | inhibition, % at 12.5 µM | 0.69% of 350,000 active | AID 504558, 2011; in the data active = inhibition above about 41%; inconclusive = no clear call, values can overlap the other calls;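 also: 0% = neutral control wells and 100% = reference inhibitor control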
# Shn3 inh set2: reduction of Shn3 3'UTR firefly luciferase signal, primary screen, Schnurri-3 inhibitor project, cell-based, Clone20 osteoblasts, set 2; Clone20 osteoblast Shn3 3'UTR firefly luciferase, 24 h; inhibition, % at 12.5 µM; 0.52% of 360,000 active; AID 588674, 2011;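 active = mean inhibition of at least 75% with every replicate also reaching 75%; inconclusive = mean inhibition at least 75% but some replicate below; inactive = mean inhibition below 75%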;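 also: 0% = median of neutral control wells and 100% = pilot-screen positive control compound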
# FN deposit inh: inhibitors of fibronectin matrix deposition, primary screen, AH1F cells, Alexa488-fibronectin fluorescence, plate reader | AH1F fibroblasts, overnight | inhibition, % at 12.6 µM | 0.086% of 350,000 active | AID 743247, 2014;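 active = mean inhibition across replicates of 30% or more, regardless of how many single replicates reach that level; inconclusive = mean under 30% yet at least half of replicates reach 30%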;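 also: positive control wells lacked labelled fibronectin entirely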
#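 Measured by – fluorescence 485/525 nm · System – AH1F fibroblast monolayer, labelled fibronectin deposition · Amount – 10000 cells per well · Buffer or medium – serum-reduced DMEM (2% serum) · Doses – single dose, pinned · Also added – fluorescent fibronectin at 24 nM final · Schedule – 1 h cell attachment, overnight exposure to compound and label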
# The depositor's hits bear a star; ? = inconclusive; · = no result given.
SMILES,PAX8 reporter,aSyn UTR inh,EWS-Fli inh,EBV LMP1 NFkB,Shn3 inh set2,FN deposit inh
O=C(/C=C\Nc1cccc(F)c1)c1cccs1,·,-28,·,-50,-77,·
CC(=O)O[C@H](CC(=O)O)C[N+](C)(C)C,0,7,-7,59*,74,-1
CO[C@H]1CN(C)C(=O)c2cc(NC(=O)Nc3ccccc3F)ccc2OC[C@H](C)NC[C@H]1C,·,·,10,·,·,5
O=C(C[C@H]1CC[C@@H]2[C@H](COC[C@H](O)CN2S(=O)(=O)c2ccccc2)O1)Nc1ccc(-c2ccccc2)cc1,63*,·,6,·,·,-13
C[C@H]1CN([C@@H](C)CO)C(=O)c2cc(-c3ccncc3)cnc2O[C@H]1CN(C)C(=O)c1ccc(F)cc1,·,·,-13,·,·,-1
CC(=O)c1ccc(N2CCN(c3ccnc4cc(Cl)ccc34)CC2)cc1,21,-1,6,47*,46,-1
O=C(C[C@@H]1C=C[C@H](NC(=O)C2CC2)[C@H](CO)O1)NCc1ccccc1Cl,2,·,5,·,·,1
CC(C)CC(=O)NC(=S)NNC(=O)c1ccc(NC(=O)C2CCCCC2)cc1,20,75*,·,8,4,-6
C=C(C)C(=O)OC1(C(F)(F)F)Oc2cc(C)ccc2NC1=O (stereo unspecified),93*,-54,·,-25,43,-8
C/C=C/c1cnc2c(c1)C(=O)N([C@@H](C)CO)C[C@@H](C)[C@H](CN(C)S(=O)(=O)c1ccccc1)O2,·,·,2,·,·,3
CCCN1CCC2(CC1)CN(Cc1ccccc1OC)[C@H](CO)c1c2c2ccc(OC)cc2n1C,·,·,-2,·,·,10
Nc1ccc(C(=O)N/N=C/c2cn(Cc3ccccc3)c3ccccc23)cc1,12,57,-8,12,14,·
O=C(Nc1ccccc1F)N1CCCCN2[C@H](CO)[C@@H](c3ccc(C#Cc4ccccc4)cc3)[C@H]2C1,66*,·,·,·,·,·
O=C(CN1C(=O)c2ccccc2S1(=O)=O)c1ccc2c(c1)OCCCO2,104*,114*,89*,86*,94*,-1
COc1ccc(C)c2sc(N(CCN(C)C)C(=O)/C=C/c3cccs3)nc12,27,20,·,0,-16,5
O[C@@H]1[C@@H](O)C=C2CCN3Cc4cc5c(cc4[C@H]1C23)OCO5 (stereo partly specified),102*,·,44,10,20,2
O=c1c2ccccc2cnn1-c1nc2ccccc2[nH]1,114*,98*,91*,85*,88*,·
CCCCC(=O)N1CCN(c2ccc(OC)cc2[N+](=O)[O-])CC1,87*,0,14,12,-2,1
CC(C)CN=C(NS(=O)(=O)c1ccccc1)C(Cl)(Cl)Cl,100*,-20,45,19,65,2
C[C@@H]1CN([C@@H](C)CO)C(=O)c2cc(NS(=O)(=O)c3ccc(F)cc3)ccc2O[C@@H](C)CCCCO[C@H]1CN(C)CC1CCCCC1,6,·,14,·,·,·
C[C@@H]1CCCCO[C@@H](CN(C)S(=O)(=O)c2ccc(Cl)cc2)[C@@H](C)CN([C@@H](C)CO)C(=O)c2cc(NS(=O)(=O)c3ccccc3)ccc2O1,23,·,·,·,·,5
Cc1noc(C)c1COc1ccccc1C(=O)N1CCN(c2cccc(C(F)(F)F)c2)CC1,22,·,64*,3,11,13
C[C@@H]1CCCCO[C@H](CN(C)C(=O)C2CCCCC2)[C@@H](C)CN([C@@H](C)CO)C(=O)c2cc(NC(=O)c3ccccc3)ccc2O1,-30,·,7,·,·,·
Cc1ccc(NCCN(C)C)c2c(=O)c3cc(O)ccc3sc12,-13,·,52*,45*,42,15
CCOC(=O)c1sc(/N=C/N(C)C)nc1C,117*,-14,3,9,0,-2
SMILES,PAX8 reporter,aSyn UTR inh,EWS-Fli inh,EBV LMP1 NFkB,Shn3 inh set2,FN deposit inh
CCCCOc1ccc(C(=O)NNC(=S)NC(=O)CC)cc1,·,85*,·,32,81,·
C[C@H](O)C#Cc1ccc([C@@H]2[C@@H](CO)N3CCCCN(S(=O)(=O)c4ccccc4)C[C@H]23)cc1,76*,·,7,·,·,·
CO[C@H]1CN(C)C(=O)c2cc(NC(C)=O)ccc2OC[C@@H](C)N(C(=O)C2CC2)C[C@@H]1C,·,·,6,·,·,-6
O=C(Nc1ccc(C(F)(F)F)cc1)N[C@@H]1CC[C@H](CCn2cc(C3(O)CCCC3)nn2)O[C@@H]1CO,27,·,11,·,·,·
C[C@@H]1CN([C@H](C)CO)C(=O)c2cc(-c3ccccc3)cnc2O[C@@H]1CN(C)C(=O)c1ccccc1F,-1,·,-7,·,·,-4
c1ccc(COc2ccc(OCCN3CCCCC3)cc2)cc1,99*,-45,-37,-8,-18,2
CN(C)CC(CCC(CN(C)C)C(O)(c1ccccc1)c1ccccc1)C(O)(c1ccccc1)c1ccccc1 (stereo unspecified),87*,101*,36,·,·,-2
CO[C@@H]1CN(C)C(=O)c2ccc(NS(C)(=O)=O)cc2OC[C@@H](C)N(C(=O)C2CCOCC2)C[C@H]1C,·,·,1,·,·,-6
CC(=O)c1cccc(NS(=O)(=O)c2ccc(-c3cnc(C4CC4)o3)cc2)c1,40,-5,·,35,85*,5
C[C@@H]1CN([C@H](C)CO)C(=O)c2cc(-c3cccc(F)c3)cnc2O[C@@H]1CN(C)C(=O)C1CC1,·,·,-9,·,·,·
COc1ccc(CCNc2ncnc3sc(C)cc23)cc1OC,41,77*,10,26,89*,-9
c1nc(NCc2ccc3c(c2)OCO3)c2cc(-c3ccoc3)ccc2n1,-29,·,-36,49*,-3,-3
O=C1c2ccccc2S(=O)(=O)c2cc(N3CCOCC3)ccc21,-1,76*,9,31,39,2
COc1cc(C(=O)N/N=C(\c2ccccc2)c2ccccn2)cc(OC)c1OC,72*,81*,25,23,89*,-7
CC1(C)CC(=O)c2sc(NC(=O)Cc3cccs3)nc2C1,-51,-42,·,-1,-28,1
COC(=O)C[C@H]1CC[C@H]2[C@@H](COc3ccc(NC(=O)Nc4ccccc4C)cc3C(=O)N2C)O1,7,·,4,·,·,-21
Cc1ccc(-c2c[n+](CC(=O)c3ccc(Br)cc3)c3n2CCCCC3)cc1,98*,19,48,11,43,4
O=C(CSc1nc2ncc(Br)cc2[nH]1)c1cccc([N+](=O)[O-])c1,15,2,67*,-7,17,·
CC(=O)N(c1ccccc1)C1CCCC1,3,12,-2,9,-25,2

# Screens from PubChem.
